Assay outcomes as filed in PubChem BioAssay.
In the library only some 1.2% were active in any assay of this set; here they are far more common.
CRFBP-R2 agonist: agonists of human CRF-binding protein/CRF-R2 receptor complex. HEK293 CRF-R2/CRF-BP, calcium dye fluorescence (FLIPR); percent of saturating CRF peptide response. activation, % at 13.2 µM. 350,000 tested, 0.46% active;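 active = activation of at least 50%, plus an integration ratio under a set limit after plate pattern correction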;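 also: plate controls were neutral control wells without compound for no effect and CRF at EC100 for full effect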
DDE Tn6 FP inh: DD(E)-Tn6 binding inhibition, primary FP screen; 370,000 tested, 0.21% active; AID 720509; inhibition, % at 8.3 µM; P02675; Fibrin DD(E) TRITC-Tn6 fluorescence polarization displacement;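 active = inhibition above a per-campaign cutoff: mean of compounds within control limits plus 3 SD, cut at about 15% in these data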;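 also: 0% = median of all compound wells on the plate and 100% = blocking peptide control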
Target sequence (P02675 whole entry, looked up): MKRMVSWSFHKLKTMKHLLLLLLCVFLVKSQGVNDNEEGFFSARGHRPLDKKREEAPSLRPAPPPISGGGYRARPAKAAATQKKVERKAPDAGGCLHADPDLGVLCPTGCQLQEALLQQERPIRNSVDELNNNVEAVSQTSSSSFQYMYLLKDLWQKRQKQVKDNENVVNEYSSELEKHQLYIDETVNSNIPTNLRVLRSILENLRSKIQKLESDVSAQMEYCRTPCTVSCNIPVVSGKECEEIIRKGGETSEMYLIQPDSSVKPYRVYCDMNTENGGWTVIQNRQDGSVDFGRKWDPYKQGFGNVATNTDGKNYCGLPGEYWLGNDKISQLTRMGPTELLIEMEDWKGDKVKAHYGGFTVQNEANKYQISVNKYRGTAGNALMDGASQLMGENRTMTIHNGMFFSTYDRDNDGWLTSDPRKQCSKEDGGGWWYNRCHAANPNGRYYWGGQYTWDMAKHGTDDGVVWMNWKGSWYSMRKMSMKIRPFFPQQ
DDE Tn7 FP inh: inhibitors of Tn7 peptide binding to human fibrin DD(E). P02675. FP displacement of FITC-Tn7 peptide from fibrin DD(E); 0% = median of compound wells per plate. inhibition, % at 8.3 µM. 370,000 tested, 0.13% active;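 active = inhibition above the mean of compounds falling within the control limits plus 3 SD of them, cut at about 14% in these data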;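 also: 0% = plate median of compound wells and 100% = 10 µM Aha-Tn7 peptide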
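assay system = human clot-derived fibrin DD(E) complex | quantity = Fibrin-DD(E) at 2 µM final | timing = 10 min preincubation, 3 h with tracer, room temperature | signal = fluorescence polarization | measure = percent inhibition | benchmarks = high control wells with 10 µM unlabelled Aha-Tn7 peptide (full inhibition) | replicates = singlicate testing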
CRFBP-R2 block: blocks CRF-induced signaling of the CRF-BP/CRF-R2 complex | AID 588475 | inhibition, % at 11.8 µM | HEK293 CRF-R2/CRF-BP, CRF-induced calcium fluorescence | 350,000 tested, 0.59% active;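 active = inhibition of the ligand-induced calcium signal above about 50% at the single tested concentration, limit read from the data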
* = called active by the depositor; · = not tested or not shown.

SMILES	CRFBP-R2 agonist	DDE Tn6 FP inh	DDE Tn7 FP inh	CRFBP-R2 block
Cc1ccc(/C=C2/SC(=S)N(c3ccc(S(=O)(=O)Nc4nccs4)cc3)C2=O)cc1	-1	-3	2	59*
CCc1ccc(Nc2n[n+](-c3ccccc3)c(-c3ccc(N(CC)CC)cc3)s2)cc1	67*	-1	-4	-101
O=C(OCC(=O)N1CCN(c2ccccc2)CC1)c1ccc2ccccc2n1	-2	-3	-4	16
COc1ccc(S[C@]2(C(=O)N3CCOCC3)CC(=O)N(C(=O)C3CC3)[C@@H]2c2ccc(OC)cc2)cc1	·	4	-3	·
CN(C)c1ccc(/C=C/c2ccc3ccccc3[n+]2C)cc1	-3	14	-3	-4
Cc1ccc(O)c(C(=O)c2cc(C#N)c(=O)n(-c3c(C)n(C)n(-c4ccccc4)c3=O)c2)c1	48	0	-7	-17
Cc1ccc(-c2csc(NC(=O)c3ccccc3F)c2C(=O)O)cc1	0	6	5	45
O=C1C=CC2=C3c4cc(O)c(O)cc4CC3(O)COC2=C1O (stereo not drawn)	-1	-4	10	19
COc1ccc2c(c1)CCCN2C(=O)C1CCCN(S(=O)(=O)c2ccc(Cl)s2)C1 (stereo not drawn)	·	-4	6	·
COc1ccc(NC(=O)NCCCN2CCc3ccccc3C2)cc1	-2	4	1	52*
CCOc1ccccc1N(CC(=O)N1CCC(C(N)=O)CC1)S(=O)(=O)c1ccc(SC)cc1	-1	-4	2	75*
O=C(Nc1nc2ccc(S(=O)(=O)N3CCCC3)cc2s1)c1ccccn1	3	-3	0	65*
C[C@H](CO)N1C[C@H](C)[C@@H](CN(C)C(=O)c2ccc3ccn(C)c3c2)OCc2cn(nn2)CCCC1=O	0	6	9	63*
CCC(C)(C)n1nnnc1C(c1cccc(C#N)c1)N1CCN(c2cccc(C)c2C)CC1 (stereo not drawn)	-2	2	-4	51*
CC[n+]1c(/C=C/C=C/N(C(C)=O)c2ccccc2)sc2cc(OC)ccc21	146*	-11	-20	-127
CCN(c1ccc(NS(=O)(=O)c2cc(Cl)ccc2Cl)cc1)C(C)C	-4	-6	0	55*
O=C(N=C1N(CC2CC2)CC2(C=C3CCCCC3n3c(=O)n(-c4ccccc4)c(=O)n32)N1C(=O)OCc1ccccc1)c1ccccc1 (stereo not drawn)	·	9	6	·
O=C(Nc1ccn(CCCNCc2ccc3c(c2)OCO3)c(=O)n1)OCc1ccccc1	1	6	5	110*
COC(=O)C1CN(C2CC2)CCS(=O)(=O)N1Cc1cn(Cc2ccccc2)nn1 (stereo not drawn)	·	4	1	·
CCOc1ccc(-c2cc(NC(=O)c3c(F)cccc3F)c(C(=O)O)s2)cc1	0	-5	-9	48
CN(C(=O)c1ccc(S(=O)(=O)N2CCCC2)cc1)C1CCCCC1	-4	0	2	-17
CCOCc1cc(CN2CCCC(CNC(=O)c3ccco3)C2)ccc1OC (stereo not drawn)	-1	1	-1	76*
CCC(C)NS(=O)(=O)c1ccc(OCC(=O)NCc2ccccn2)cc1 (stereo not drawn)	14	-4	-2	51*
COc1ccc(NC2CCCN(C(=O)c3cccc(C)n3)C2)cc1OC (stereo not drawn)	1	-3	-2	103*
Cc1nc2c(C(=O)NCCC(C)C)c[nH]n2c(=O)c1Cl	-2	0	-6	20
SMILES	CRFBP-R2 agonist	DDE Tn6 FP inh	DDE Tn7 FP inh	CRFBP-R2 block
O=C1CCC(C(=O)Nc2ccccc2N2CCCC2)=NN1	1	-5	0	-1
CC1=C([N+](=O)[O-])C(c2ccccc2Cl)NC(=O)N1C (stereo not drawn)	2	5	-3	3
COc1ccc(/C=C2\SC(=S)N(CC(=O)Nc3nnc(C)s3)C2=O)cc1	-2	1	10	-45
CC1CCC2(CC1)CCN(CCCOC(=O)Nc1cccc(C(F)(F)F)c1)C2=O (stereo not drawn)	·	0	3	·
COc1ccc(C(=O)NC(=S)NNC(=O)c2ccccc2O)cc1	59*	-5	-2	3
COc1cc(O)c(C(CC(=O)N2CCC(C)CC2)c2ccc3c(c2)OCO3)c(OC)c1 (stereo not drawn)	·	4	-1	·
COC(=O)C1CN(Cc2ccccc2)CCS(=O)(=O)N1Cc1ccc(Cl)cc1 (stereo not drawn)	·	-4	-7	·
COc1ccc(C)cc1NC(=O)N1CCCc2ccccc21	2	0	2	53*
Cc1ccc(S(=O)(=O)N2CCN(C(=O)COc3ccc(C)nc3[N+](=O)[O-])CC2)c(C)c1	-1	2	-3	78*
Clc1ccccc1OCc1nc(-c2ccc(Br)o2)no1	4	-1	3	14
COC(=O)C1CN(CCc2ccccc2)CCS(=O)(=O)N1Cc1ccc(C(F)(F)F)cc1 (stereo not drawn)	·	-11	4	·
CCOC(=O)C1CCN(c2cc3c(cc2NC(=O)c2cc(OC)ccc2Br)n(C)c(=O)n3C)CC1	-6	3	3	72*
COc1ccc(NC(=O)/C(C#N)=C/c2cccnc2)c(OC)c1	1	9	-1	-5
Cc1cccc(NC(=O)CSc2nnc(SCc3ccc(Cl)cc3)s2)c1	·	1	5	·
CN(CC(=O)Nc1ccccc1Cl)CC(=O)Nc1sc2c(c1C(N)=O)CCC2	0	-5	-6	0
Nc1nc(Nc2ccccc2Cl)cc(=O)[nH]1	0	11	-6	100*
COC(=O)[C@H]1C[C@@]2(C#N)c3ccccc3N(C(=O)OC(C)(C)C)[C@H]2N1C(=O)OC(C)(C)C	·	-4	-5	·
CCCCNC(=O)O[C@H]1CC[C@@]23CCCN2C(=O)CCC[C@H]3C1	·	2	-2	·
CCOC(=O)CN1C(=O)S/C(=C/c2ccc3c(c2)n(C)c(=O)n3C)C1=O	-2	-11	-8	27
CC(C)C[C@H]1COc2cc(Br)ccc2S(=O)(=O)N1Cc1cn(Cc2ccc(F)cc2)nn1	·	10	4	·
Cc1ccc2nc(N3C(=O)C(O)=C(C(=O)c4ccc(C)o4)C3c3cccc(O)c3)sc2c1 (stereo not drawn)	11	-7	-2	96*
CC1CC(C)CN(C(=O)C2CCN(S(=O)(=O)c3cccs3)CC2)C1 (stereo not drawn)	-1	0	0	-11
CCOC(=O)c1cc(NC(=O)Nc2cc(C)ccn2)c(C)nc1C	-2	-6	-4	113*
O=C(Nc1ccc2c(c1)OCO2)OC1CCC12CCCCC2 (stereo not drawn)	·	6	5	·
COc1ccc(NC(=O)CSc2nnc(NC(C)=O)s2)c([N+](=O)[O-])c1	0	5	3	-6
Cc1cccc(N2CCN(C(=O)CCc3nc4ccccc4c(=O)[nH]3)CC2)c1C	-5	4	1	74*
O=C(NC1CCCCN(Cc2cccc(F)c2)C1=O)c1cccc(C(F)(F)F)c1 (stereo not drawn)	·	-5	-3	·
COc1ccc(-c2nnc(-c3cc4c(ccc5ccccc54)oc3=O)o2)cc1	29	5	0	43
Fc1ccc(N=c2ssnc2Cl)c(F)c1	70*	-2	-7	-10
CCCCCCCOC(=O)C[N+](C)(C)CCOC1CC2CCC1(C)C2(C)C (stereo not drawn)	111*	2	-3	-158
